Results taken from the EternaBench riboswitch data.

Columns and labels:
MS2 coat protein [1] = test: apparent Kd, MS2 coat protein; higher = weaker binding; RNA-MaP array
Procedure, shortened: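 Designed RNAs were transcribed in place on an Illumina sequencing chip from sequenced DNA templates. At room temperature and with or without input ligand, they were incubated with fluorescently labeled MS2 coat protein from 1.5 nM to 3 μM, for 0.8–1.5 h at the lowest and 10–20 min at the highest concentrations. Apparent Kd is the median of the binding-curve fits made per cluster, with designs measured on fewer than 10 clusters excluded.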

MS2 coat protein [2] = test: apparent Kd, MS2 coat protein; higher = weaker binding; RNA-MaP array; FMN 200 µM where present; details: designed as: OFF switch for flavin mononucleotide
Procedure, shortened: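 Each design was made on Illumina sequencing-chip clusters by stalled E. coli RNA polymerase and titrated with SNAP-549-labelled MS2 coat protein from 0.7 or 1.5 nM, doubling to 3 µM, in the absence and then the presence of constant ligand. The buffer was 100 mM Tris-HCl pH 7.5, 80 mM KCl, 4 mM MgCl2, BSA, DTT, yeast tRNA and Tween-20. The apparent Kd is the median of filtered per-cluster fits of binding curves, with green signal normalised to red-channel RNA signal and control-cluster median Fmax.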

[3] = designed as: ON switch for flavin mononucleotide, no ligand
[4] = ligand present: flavin mononucleotide, designed as: ON switch for flavin mononucleotide
[5] = designed as: OFF switch for flavin mononucleotide, no ligand
[6] = ligand present: flavin mononucleotide, designed as: OFF switch for flavin mononucleotide
[7] = designed as: ON switch for theophylline, no ligand
[8] = ligand present: theophylline, designed as: ON switch for theophylline
[9] = ligand present: flavin mononucleotide

Sequence	apparent Kd (MS2 coat protein [1]; [5])	apparent Kd (MS2 coat protein [1]; [6])	further results
UUACACAUGAGGAUCACCCAUGUCUGGGAGCGAGGACCGGUACGGCCGCCACUCGAAUUGUCAGGGCUAUGCCGGACGAUGCAUC	–	–	apparent Kd (MS2 coat protein [1]; designed as: ON switch for tryptophan, no ligand): 0.0171 µM; apparent Kd (MS2 coat protein [1]; ligand present: tryptophan, designed as: ON switch for tryptophan): 0.0211 µM
CGCCCUAAAGAUAAGGAUAUUCAGUUAGUAACAUGAGGAUCACCCAUGUGCACAUUUCACUUGAUGAAGAAGGUAUCUGGAACAUU	–	–	apparent Kd (MS2 coat protein [1]; [3]): 0.00827 µM; apparent Kd (MS2 coat protein [1]; [4]): 0.0061 µM
UGGCCAGAACCUUUUGUGGCCACAUGAGGAUCACCCAUGUGCGAGGAUAUCCCAUCCGGUCCGGCGGAGAAGGCGCGUAUCGGC	–	–	apparent Kd (MS2 coat protein [1]; [3]): 0.0344 µM; apparent Kd (MS2 coat protein [1]; [4]): 0.0301 µM
GCAUUAACAAAGGAUAUGCAUUUCGUCAAUGUAGCAGAAGGUUGUACAUGAGGAUCACCCAUGUGUGAUCGAAC	0.026 µM	0.0566 µM	–
GUCUGGUCAGGAUAUUCGAGGUGUAACAUGAGGAUCACCCAUGUUUCUUAGCUAGAGGCCGAAGAAGGGACGGGUA	0.0114 µM	0.0101 µM	–
GCUAAUCCAGGAGGAUAUAGGUUCUUUUCUACACAUGAGGAUCACCCAUGUGCAUCCCGGCGUACCUAGAAGGCCUGUCUAAAA	–	–	apparent Kd (MS2 coat protein [1]; [3]): 0.026 µM; apparent Kd (MS2 coat protein [1]; [4]): 0.0155 µM
CGAGUCUUAUAGAAGGUAGACAUGAGGAUCACCCAUGUACUGGCAACGAAUAGUCGUAGUACACCUAAGGAUAUAUGGGAUGAG	–	–	apparent Kd (MS2 coat protein [1]; [3]): 0.0747 µM; apparent Kd (MS2 coat protein [1]; [4]): 0.0523 µM
CCAAAGUAAGGAUAUCGAAGAACCACAACCGACGGAACGAACGAGAAGGUACAUGAGGAUCACCCAUGUGAUAG	0.0116 µM	0.0197 µM	–
UAGUAGUAAGGAUAUGCGGCACCGACGCCUCCGAACCGCGGGCAGAAGGUACAUGAGGAUCACCCAUGUGGGUA	0.169 µM	0.116 µM	–
AAUUGUGCAGGAUAUUCACAGGUGAACAUGAGGAUCACCCAUGUAGCAUGAGGUGUAAUCGAAGAAGGGCAGGUCC	0.109 µM	0.0728 µM	–
GGACAAGAAGAGAAGGGCUUACCAAACCUCAACAUGAGGAUCACCCAUGUCAAAGUGGAAGCAUAGCAGGAUAUCUAACAGCGC	0.00809 µM	0.00772 µM	–
AAGUCGCAAGGAUAUACAGUAAGGGUUCGGAUGGGAAGCUUACAUGAGGAUCACCCAUGUAGAAGGUGCAUUCA	0.0269 µM	0.0314 µM	–
UUAGUGAUACUAGGAUAUAGGUAAGACUCUUAACUAGAAGGAGUAGGGACGAAUACAUGAGGAUCACCCAUGUGAUUCUGGUUG	0.0216 µM	0.0263 µM	–
GUGGGCUAGGAGAAGGACGAUCGAAGCCAUAUCGUAGGAUAUCCAUUAAGAUCCCGGACAUGAGGAUCACCCAUGUGGUGAUAG	0.676 µM	0.414 µM	–
GCAUAGUAAAAUGAUACCAGAGUCAAAACAGACAUGAGGAUCACCCAUGUGCAUAUACAACUCCCUUGGCAGCAUUAAAACGGGA	–	–	apparent Kd (MS2 coat protein [1]; [7]): 0.0171 µM; apparent Kd (MS2 coat protein [1]; [8]): 0.013 µM
GAUGCACAUGAGGAUCACCCAUGUCCUGAUACCAGAACGCGACUUUUCCCUUGGCAGCAGAAUUCACUUUUUUACAUUCAUACUG	–	–	apparent Kd (MS2 coat protein [1]; [7]): 0.0221 µM; apparent Kd (MS2 coat protein [1]; [8]): 0.0229 µM
AUAGAGGAUAAAGGAUAUGAGGUGAACAUCGAUUCAGAAGGUUAUCAGGAUACAUGAGGAUCACCCAUGUUUCCUUUGCUGUUG	–	–	apparent Kd (MS2 coat protein [1]; [3]): 0.0385 µM; apparent Kd (MS2 coat protein [1]; [4]): 0.0229 µM
CAGGUUCGUACAGGAUAUGGUUACAUGAGGAUCACCCAUGUGCGGUGAGCUGAUUAGUGCACAGUCCAGAAGGGUAGGAUAACA	–	–	apparent Kd (MS2 coat protein [1]; [3]): 0.852 µM; apparent Kd (MS2 coat protein [1]; [4]): 0.684 µM
ACUGCGCACGGGCUCCACAUGAGGAUCACCCAUGUUGAACUGAGAAGGGAAAGAAGAAACUACAUUCAGGAUAUCAUUUCACCA	0.0445 µM	0.0466 µM	–
ACGCGUUCACAGAAGGCCUACAAAAUUACAUUAGGAGGAUAUGUUACAUGAGGAUCACCCAUGUCAUGGCUGUGUCUCGGUAUC	0.0308 µM	0.0414 µM	–
GCGAGGAGGCAGAAGGACUAAAACACGCUACAAGUAGGAUAUGCAUCCUGCACACAUGAGGAUCACCCAUGUAGAUCCUAUCGC	0.078 µM	0.151 µM	–
GAUUAACAUGAGGAUCACCCAUGUGAGGAUAUGGACUGGCUCACUUUCCGAUUCGAGUCUAGAAGGCGCAUCUU	–	–	apparent Kd (MS2 coat protein [2]; no ligand): 0.0328 µM; apparent Kd (MS2 coat protein [2]; [9]): 0.0352 µM
AGUCGGAGCAGAGGAUAUUACAUGAGGAUCACCCAUGUAUGAACCAAUAGCUGGAAACAGCAAUGUAAGAAGGCUGCUCCGACA	–	–	apparent Kd (MS2 coat protein [2]; no ligand): 0.0376 µM; apparent Kd (MS2 coat protein [2]; [9]): 0.426 µM
